Screening results (PubChem BioAssay)
The list is not random: actives were taken first. Their share in the collection is about 1.6%.
PLC-beta3 inh – human PLC-beta3 inhibitors, primary screen, biochemical, fluorescence; inhibition, % at 12.2 µM; Purified PLC-beta3, fluorogenic substrate; 370,000 tested, 0.18% active; 1-phosphatidylinositol 4,5-bisphosphate phosphodiesterase beta-3 (Homo sapiens), Q01970; AID 720704, 2013; in the data active means inhibition above about 11%;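 further: 0% = median of compound wells on plate and 100% = full blocker control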
Target sequence (Q01970 whole entry, looked up): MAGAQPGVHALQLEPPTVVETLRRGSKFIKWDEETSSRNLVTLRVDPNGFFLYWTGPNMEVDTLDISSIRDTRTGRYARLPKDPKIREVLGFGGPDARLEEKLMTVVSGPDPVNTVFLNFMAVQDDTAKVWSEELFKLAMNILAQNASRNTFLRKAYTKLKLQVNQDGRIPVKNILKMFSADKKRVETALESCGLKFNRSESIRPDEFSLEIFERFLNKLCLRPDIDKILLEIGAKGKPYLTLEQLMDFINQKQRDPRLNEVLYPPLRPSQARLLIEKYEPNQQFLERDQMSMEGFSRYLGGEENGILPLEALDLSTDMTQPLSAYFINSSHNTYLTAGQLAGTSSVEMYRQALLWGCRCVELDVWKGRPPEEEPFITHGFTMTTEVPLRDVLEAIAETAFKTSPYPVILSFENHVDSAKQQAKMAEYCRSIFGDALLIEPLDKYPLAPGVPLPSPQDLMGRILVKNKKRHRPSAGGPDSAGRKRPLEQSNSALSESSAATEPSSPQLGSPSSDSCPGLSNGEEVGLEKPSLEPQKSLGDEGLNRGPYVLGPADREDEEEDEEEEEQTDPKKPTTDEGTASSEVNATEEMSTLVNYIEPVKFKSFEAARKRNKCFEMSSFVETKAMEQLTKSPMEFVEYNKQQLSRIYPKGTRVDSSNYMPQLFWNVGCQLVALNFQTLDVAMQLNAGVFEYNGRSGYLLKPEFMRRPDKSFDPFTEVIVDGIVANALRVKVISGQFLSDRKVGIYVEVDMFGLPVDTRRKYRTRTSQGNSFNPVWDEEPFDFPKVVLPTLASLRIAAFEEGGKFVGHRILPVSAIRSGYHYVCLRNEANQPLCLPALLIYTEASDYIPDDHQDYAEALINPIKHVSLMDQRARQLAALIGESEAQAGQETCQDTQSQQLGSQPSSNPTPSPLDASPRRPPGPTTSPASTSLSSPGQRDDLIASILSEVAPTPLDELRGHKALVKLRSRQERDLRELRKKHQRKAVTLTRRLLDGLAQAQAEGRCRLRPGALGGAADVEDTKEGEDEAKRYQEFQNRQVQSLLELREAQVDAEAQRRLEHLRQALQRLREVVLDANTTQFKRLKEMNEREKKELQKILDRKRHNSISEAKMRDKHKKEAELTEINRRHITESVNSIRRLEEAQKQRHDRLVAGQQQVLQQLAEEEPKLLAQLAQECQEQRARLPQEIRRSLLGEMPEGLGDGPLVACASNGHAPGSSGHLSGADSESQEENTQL
HGIII-sPLA2 inh – human group III sPLA2 inhibitors, primary screen, biochemical, QFRET, BODIPY PC-A2 liposome substrate; inhibition, % at 12.2 µM; Group 3 secretory phospholipase A2 (Homo sapiens), Q9NZ20; 370,000 tested, 0.56% active; AID 743126, 2013; QFRET BODIPY PC-A2 liposome hydrolysis, fluorescence;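 active means inhibition above mean plus 3 SD of compounds lying within the high and low control bounds, cut at about 19% in these data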;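 further: 0% = median of test compound wells and 100% = no enzyme DMSO wells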
proCasp3 act – activators of human procaspase-3 D3A mutant, primary screen, biochemical, absorbance, PC-3 D3A mutant, single concentration. recombinant procaspase-3 D3A, Ac-DEVD-pNA absorbance 405 nm. activation, % at 8.5 µM. 330,000 tested, 0.11% active;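 active means activation above the mean of all tested compounds plus 3 SD, cut at about 21% in these data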;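 further: 0% = DMSO alone and 100% = DMSO wells spiked with extra 5 µM PC-3 D3A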
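Assay system – Procaspase-3 D3A mutant, all three cleavage aspartates alanine · Controls – DMSO-only low control, 5 µM PC-3 D3A high control · Schedule – 1 h compound preincubation, 2 h substrate hydrolysis at 25 °C · Signal – 405 nm absorbance of p-nitroaniline, reads at 0 and 120 min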
PLC-gamma1 inh – PLC-gamma1 enzyme inhibitors, primary screen, biochemical, fluorescence, purified enzyme. 1-phosphatidylinositol 4,5-bisphosphate phosphodiesterase gamma-1 (Homo sapiens), P19174. fluorogenic substrate. inhibition, % at 12.2 µM. 370,000 tested, 0.84% active. AID 720700, 2013
procasp7 counter – procaspase-7 activators, primary screen, counter-screen for procaspase-3 activator project, biochemical, absorbance, HTS, human; Caspase-7 (Homo sapiens), P55210; recombinant procaspase-7, Ac-DEVD-pNA absorbance 405 nm; D23A/D198A/D206A triple mutant, cannot self-cleave; scale: DMSO 0, 5 µM enzyme 100; activation, % at 8.5 µM; 330,000 tested, 0.093% active; AID 463210, 2010;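 active means percent activation above the screen-wide mean plus 3 SD, cut at about 25% in these data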
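Detection: p-Nitroaniline absorbance at 405 nm, read at 0 and 120 min; system: Uncleavable procaspase-7 mutant enzyme; evaluation: % activation from two-timepoint absorbance difference, scaled to controls; times: 1 h enzyme–compound preincubation and 2 h substrate reaction, both 25 °C; buffer or medium: Zinc-free HEPES pH 7.4 with 300 mM NaCl, 0.01% Triton X-100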
PLCg1 ctr – PLC-gamma1 enzyme inhibitors, counter-screen for PLC-beta3 inhibitor project, biochemical, fluorescence; shares compounds with PLC-gamma1 inh; purified PLC-gamma1, fluorogenic substrate; inhibition, % at 12.3 µM; 3,300 tested, 3.1% active; AID 743258, 2014
PLCb3 confirm – PLC-beta3 inhibitor confirmation, biochemical, fluorescence, purified enzyme; inhibition, % at 12.3 µM; shares compounds with PLC-gamma1 inh; fluorogenic substrate fluorescence; 3,300 tested, 1% active; in the data active means inhibition above about 11%
* hit, by the source's call; · = no result given. Unless noted, no stated cut-off is given here; in the data, active means inhibition above about 9.5%; inactive means the rest.

SMILES | PLC-beta3 inh | HGIII-sPLA2 inh | proCasp3 act | PLC-gamma1 inh | procasp7 counter | PLCg1 ctr | PLCb3 confirm
Cc1cccc(NC(=S)NC2CC3CCC(C2)N3Cc2ccco2)c1C (stereo unspecified) | 6 | 11 | -2 | 3 | -2 | · | ·
Cc1cccnc1NC(=S)Nc1ncccc1C | 0 | 2 | 1 | 0 | -10 | · | ·
CCOC(=O)c1cnn(CCOC(=O)c2cccc(F)c2)c1NC(=O)c1cccc(F)c1 | 7 | -2 | -2 | 12* | 9 | -6 | -3
CNC(=S)N/N=C/c1ccc(-c2ccc(Cl)c([N+](=O)[O-])c2)o1 | -2 | 6 | 0 | 3 | -2 | · | ·
Cc1ccc(S(=O)(=O)NC(=O)NC2=NC(C)(C)N(c3ccc(Cl)c(Cl)c3)C(N)=N2)cc1 | 0 | -7 | · | -1 | · | · | ·
COc1ccc(C(=O)Nc2cccc([N+](=O)[O-])c2)cc1Br | 11* | 5 | 5 | 1 | 10 | 5 | 0
O=C(Nc1nc(-c2ccc(F)c(F)c2)cs1)Nc1ccc(F)cc1F | 3 | 1 | 1 | 10* | 7 | 3 | -1
O=C(CCCN1C(=O)c2ccccc2C1=O)NCCc1ccc(OC(F)F)cc1 | -4 | -5 | -4 | -3 | -4 | · | ·
CN(C)CCCN(CCCN(C)C)C(=S)Nc1ccc(S(=O)(=O)N2CCOCC2)cc1 | -4 | -5 | -9 | 11* | 4 | 1 | -6
CCN(CC(=O)Nc1ccc(NC(C)=O)cc1)C(=O)C1CC(=O)N(CCc2ccc(OC)c(OC)c2)C1 (stereo unspecified) | -6 | 7 | 1 | 2 | 5 | · | ·
CC(C)C[C@@H](CO)N1CCNCCC1=O | 0 | 6 | -9 | -3 | 1 | · | ·
COc1cc2c(=O)n(Cc3ccccc3)c(=O)n(CC(=O)NCC3CCCO3)c2cc1OC (stereo unspecified) | 0 | -1 | 6 | 0 | 7 | · | ·
COCCCn1cc(CN2CC(N3CCN(Cc4ccccc4F)CC3)CS2(=O)=O)nn1 (stereo unspecified) | 3 | 4 | · | 4 | · | · | ·
COc1ccc(NC(=O)c2cnc3sccn3c2=O)cc1 | -8 | -2 | 2 | -4 | -5 | · | ·
CCCCn1nnnc1C(c1ccccc1)N1CCN(c2ncccn2)CC1 (stereo unspecified) | 5 | 5 | · | 1 | · | · | ·
CN(CC(=O)Nc1ccc(Cl)c(S(=O)(=O)N2CCOCC2)c1)C(=O)c1ccc(C#N)cc1 | -1 | -6 | 9 | 4 | -2 | · | ·
CCCOc1ccc(Oc2cc(C)nc(SC)n2)nn1 | 13* | 9 | 7 | 7 | 4 | -8 | -2
CN1CCN(c2nc3c(c(=O)[nH]c(=O)n3C)n2CC(N)=O)CC1 | 8 | 5 | 1 | 14* | -3 | -5 | -2
COC(=O)CNC(=O)COC(=O)c1cc(SC)ccc1Cl | -8 | -2 | 1 | -6 | -1 | · | ·
COCCN1C(=O)c2oc3cc(C)c(C)cc3c(=O)c2C1c1cccc(O)c1 (stereo unspecified) | -1 | -9 | -6 | 15* | 1 | -8 | -2
CCC(NC(=O)CC[C@H]1O[C@@H](n2cc(C)c(=O)[nH]c2=O)C[C@@H]1O)c1ccccc1 (stereo partly specified) | 3 | 4 | -1 | -1 | -8 | · | ·
Cc1ccc(C)c(COC(=O)CCN=C2NS(=O)(=O)c3ccccc32)c1 | -9 | -3 | -5 | 6 | 1 | · | ·
COc1cc(C(=O)Nc2cccc(-c3nc4ccccc4o3)c2C)cc(OC)c1OC | 4 | 16 | · | 14* | · | -6 | 0
O=C1NC(=O)c2cc(Oc3ccc([N+](=O)[O-])cc3)ccc21 | 11* | 8 | 4 | 11* | 13 | -5 | -2
Cc1cc(C)c(Nc2n[nH]c(=S)s2)cc1C | -1 | 11 | · | 1 | · | · | ·
SMILES | PLC-beta3 inh | HGIII-sPLA2 inh | proCasp3 act | PLC-gamma1 inh | procasp7 counter | PLCg1 ctr | PLCb3 confirm
Oc1ccc(N=Nc2ccccc2-c2nn[nH]n2)c(O)c1 | 3 | -14 | -16 | 12* | -8 | 7 | 3
Nc1nc(Sc2ccc([N+](=O)[O-])cc2[N+](=O)[O-])n[nH]1 | -1 | 1 | 12 | 9.5* | 5 | 4 | 3
Cc1ccc(N(C(=O)CCC(=O)Nc2cc(C)on2)C(C(=O)NC2CCCC2)c2ccncc2)cc1 (stereo unspecified) | 4 | -2 | 1 | 10* | 0 | 6 | 4
Cc1noc(C)c1C(=O)NCC(=O)Nc1ccccc1Br | -4 | 2 | -5 | -2 | 4 | · | ·
NCCCCCC(=O)Nc1ccncc1 | -4 | -2 | 15 | -1 | 3 | · | ·
CC(=O)OCC(=O)C1(O)CCC2C3CCC4=CC(=O)CCC4(C)C3(F)C(O)CC21C (stereo unspecified) | 0 | -1 | · | 1 | · | · | ·
Cc1ccc2nc(NC(=O)CN3C(=O)NC4(CCCCC4)C3=O)sc2c1 | 0 | -9 | 7 | 12* | 8 | 0 | 1
COc1cccc(-c2ccc3ncnc(NCc4ccc5c(c4)OCO5)c3c2)c1 | 12* | 4 | 2 | 11* | 1 | -8 | -5
COc1cc(-c2nnc(SCC3(c4ccccc4)OCCO3)o2)cc(OC)c1OC | -1 | -8 | -2 | 12* | -3 | -4 | 0
CN(Cc1cccc2cnccc12)C(=O)CCc1nnc(CCc2ccccc2)o1 | 1 | 7 | 1 | -3 | -7 | · | ·
O=C(COC(=O)c1ccc(F)c(S(=O)(=O)N2CCOCC2)c1)c1ccc(Cl)cc1 | -4 | -5 | 2 | 1 | -3 | · | ·
O=c1c(=O)n(O)c2ccccc2n1O | -1 | 0 | 2 | 13* | -4 | -6 | -2
N/C(=N\NS(=O)(=O)c1ccc(Cl)cc1)c1ccccn1 | 3 | 11 | -5 | 10* | 5 | -3 | -3
CC(C)CC(NC(=O)C1CCCN1C(=O)OC(C)(C)C)C(=O)NCC(N)=O (stereo unspecified) | 14* | 5 | · | 7 | · | -2 | 2
NC(N)=N/N=C/c1ccc(OCc2ccccc2)c(OCc2ccccc2)c1 | -4 | -10 | 2 | 12* | -8 | 4 | 4
O=C(COc1ccccc1)N1CCN(c2ccc([N+](=O)[O-])c(N3CCCCC3)c2)CC1 | 3 | -8 | -4 | 12* | 5 | 0 | 3
COC(=O)[C@]12C[C@H](CC(=O)NCCc3ccccc3OC)C(=O)N(Cc3ccco3)C1=C[C@H](C(C)(C)C)O[C@@H]2C | -2 | -7 | · | -1 | · | · | ·
